Reference: ChEMBL document CHEMBL3407388, “Synthesis, anticancer activity and molecular docking studies on a series of heterocyclic trans-cyanocombretastatin analogues as antitubulin agents” (2015)

Assays:
Format in all cases: functional
[1] = test system: SW-620; experiment: Cytotoxicity against human SW620 cells assessed as growth inhibition after 48 hrs by SRB assay; conditions: SW-620, 48 h
[2] = Cytotoxicity against human NCI-ADR-RES cells assessed as growth inhibition after 48 hrs by SRB assay
Method in brief: (§1)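 NCI 60-cell panel; compounds passing a single-dose screen (10−5 M, 48 h) were tested at five 10-fold dilutions (10−4 to 10−8 M) with 48 h drug exposure. GI50 is the molar concentration giving 50% reduction in net cell growth relative to cell numbers on day 0.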

[3] = Cytotoxicity against human PC3 cells assessed as growth inhibition after 48 hrs by SRB assay; conditions: PC-3, 48 h; method in brief: as §1
[4] = test system: U-251; experiment: Cytotoxicity against human U251 cells assessed as growth inhibition after 48 hrs by SRB assay; conditions: U-251, 48 h
[5] = Cytotoxicity against human OVCAR4 cells assessed as growth inhibition after 48 hrs by SRB assay; conditions: OVCAR-4, 48 h; method in brief: as §1
[6] = test system: MOLT-4; experiment: Cytotoxicity against human MOLT4 cells assessed as growth inhibition after 48 hrs by SRB assay; conditions: MOLT-4, 48 h; method in brief: as §1
[7] = test system: HT-29; experiment: Cytotoxicity against human HT-29 cells assessed as growth inhibition after 48 hrs by SRB assay; conditions: HT-29, 48 h; method in brief: as §1
[8] = Cytotoxicity against human UO31 cells assessed as growth inhibition after 48 hrs by SRB assay; conditions: UO-31, 48 h
[9] = test system: SN12C; experiment: Cytotoxicity against human SN12C cells assessed as growth inhibition after 48 hrs by SRB assay; method in brief: as §1
[10] = test system: SF-539; experiment: Cytotoxicity against human SF539 cells assessed as growth inhibition after 48 hrs by SRB assay; conditions: SF-539, 48 h; method in brief: as §1
[11] = test system: DU-145; experiment: Cytotoxicity against human DU145 cells assessed as growth inhibition after 48 hrs by SRB assay; conditions: DU-145, 48 h; method in brief: as §1
[12] = test system: SK-MEL-5; experiment: Cytotoxicity against human SK-MEL-5 cells assessed as growth inhibition after 48 hrs by SRB assay; conditions: SK-MEL-5, 48 h; method in brief: as §1
[13] = test system: K562; experiment: Cytotoxicity against human K562 cells assessed as growth inhibition after 48 hrs by SRB assay; conditions: K562, 48 h; method in brief: as §1
[14] = test system: SK-OV-3; experiment: Cytotoxicity against human SKOV3 cells assessed as growth inhibition after 48 hrs by SRB assay; conditions: SK-OV-3, 48 h; method in brief: as §1
[15] = test system: NCI-H226; experiment: Cytotoxicity against human NCI-H226 cells assessed as growth inhibition after 48 hrs by SRB assay; conditions: NCI-H226, 48 h; method in brief: as §1
[16] = test system: MDA-MB-435; experiment: Cytotoxicity against human MDA-MB-435 cells assessed as growth inhibition after 48 hrs by SRB assay; conditions: MDA-MB-435, 48 h; method in brief: as §1
[17] = test system: TK-10; experiment: Cytotoxicity against human TK10 cells assessed as growth inhibition after 48 hrs by SRB assay; conditions: TK-10, 48 h
[18] = test system: HCC 2998; experiment: Cytotoxicity against human HCC2998 cells assessed as growth inhibition after 48 hrs by SRB assay; conditions: HCC 2998, 48 h; method in brief: as §1
[19] = test system: CAKI-1; experiment: Cytotoxicity against human Caki1 cells assessed as growth inhibition after 48 hrs by SRB assay; conditions: CAKI-1, 48 h; method in brief: as §1
[20] = test system: LOX IMVI; experiment: Cytotoxicity against human LOXIMVI cells assessed as growth inhibition after 48 hrs by SRB assay; method in brief: as §1
[21] = test system: SF-268; experiment: Cytotoxicity against human SF268 cells assessed as growth inhibition after 48 hrs by SRB assay; conditions: SF-268, 48 h; method in brief: as §1
[22] = test system: NCI-H460; experiment: Cytotoxicity against human NCI-H460 cells assessed as growth inhibition after 48 hrs by SRB assay; conditions: NCI-H460, 48 h; method in brief: as §1
[23] = test system: COLO 205; experiment: Cytotoxicity against human COLO205 cells assessed as growth inhibition after 48 hrs by SRB assay; conditions: COLO 205, 48 h; method in brief: as §1
[24] = test system: SF-295; experiment: Cytotoxicity against human SF295 cells assessed as growth inhibition after 48 hrs by SRB assay; conditions: SF-295, 48 h; method in brief: as §1
[25] = Cytotoxicity against human UACC62 cells assessed as growth inhibition after 48 hrs by SRB assay; conditions: UACC-62, 48 h
[26] = test system: M14; experiment: Cytotoxicity against human M14 cells assessed as growth inhibition after 48 hrs by SRB assay; conditions: M14, 48 h; method in brief: as §1
[27] = test system: KM12; experiment: Cytotoxicity against human KM12 cells assessed as growth inhibition after 48 hrs by SRB assay; conditions: KM12, 48 h; method in brief: as §1
[28] = test system: SNB-19; experiment: Cytotoxicity against human SNB19 cells assessed as growth inhibition after 48 hrs by SRB assay; conditions: SNB-19, 48 h; method in brief: as §1
[29] = Cytotoxicity against human HCT15 cells assessed as growth inhibition after 48 hrs by SRB assay; conditions: HCT-15, 48 h; method in brief: as §1
[30] = test system: 786-0; experiment: Cytotoxicity against human 786-0 cells assessed as growth inhibition after 48 hrs by SRB assay; conditions: 786-0, 48 h; method in brief: as §1
[31] = test system: A498; experiment: Cytotoxicity against human A498 cells assessed as growth inhibition after 48 hrs by SRB assay; conditions: A498, 48 h; method in brief: as §1
[32] = Cytotoxicity against human OVCAR5 cells assessed as growth inhibition after 48 hrs by SRB assay; conditions: OVCAR-5, 48 h; method in brief: as §1
[33] = test system: MDA-MB-231; experiment: Cytotoxicity against human MDA-MB-231 cells assessed as growth inhibition after 48 hrs by SRB assay; conditions: MDA-MB-231, 48 h; method in brief: as §1
[34] = Cytotoxicity against human HCT116 cells assessed as growth inhibition after 48 hrs by SRB assay; conditions: HCT-116, 48 h; method in brief: as §1
[35] = test system: HL-60(TB); experiment: Cytotoxicity against human HL-60(TB) cells assessed as growth inhibition after 48 hrs by SRB assay; conditions: HL-60, 48 h
Method in brief: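 NCI 60-cell panel, leukemia subpanel. Five-dose screen at 10-fold dilutions from 10−4 to 10−8 M with 48 h drug exposure. GI50 is the molar concentration giving 50% reduction in net cell growth compared with cell numbers on day 0.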

[36] = test system: NCI-H23; experiment: Cytotoxicity against human NCI-H23 cells assessed as growth inhibition after 48 hrs by SRB assay; conditions: NCI-H23, 48 h; method in brief: as §1
[37] = test system: MCF7; experiment: Cytotoxicity against human MCF7 cells assessed as growth inhibition after 48 hrs by SRB assay; conditions: MCF7, 48 h; method in brief: as §1
[38] = Cytotoxicity against human OVCAR8 cells assessed as growth inhibition after 48 hrs by SRB assay; conditions: OVCAR-8, 48 h; method in brief: as §1
[39] = Cytotoxicity against human OVCAR3 cells assessed as growth inhibition after 48 hrs by SRB assay; conditions: OVCAR-3, 48 h; method in brief: as §1
[40] = test system: IGROV-1; experiment: Cytotoxicity against human IGROV1 cells assessed as growth inhibition after 48 hrs by SRB assay; conditions: IGROV-1, 48 h; method in brief: as §1
[41] = test system: BT-549; experiment: Cytotoxicity against human BT549 cells assessed as growth inhibition after 48 hrs by SRB assay; conditions: BT-549, 48 h; method in brief: as §1
[42] = test system: SNB-75; experiment: Cytotoxicity against human SNB75 cells assessed as growth inhibition after 48 hrs by SRB assay; conditions: SNB-75, 48 h
[43] = test system: RPMI-8226; experiment: Cytotoxicity against human RPMI8226 cells assessed as growth inhibition after 48 hrs by SRB assay; conditions: RPMI-8226, 48 h; method in brief: as §1

COc1ccc(/C(C#N)=C/c2c[nH]c3ccccc23)cc1OC
GI50 [1]: 3.53 µM | GI50 [2]: 1.7 µM | GI50 [3]: 7.85 µM | GI50 [4]: 4.97 µM | GI50 [5]: 22.1 µM | GI50 [6]: 3.99 µM | GI50 [7]: 3.32 µM | GI50 [8]: 14.3 µM | GI50 [9]: 8.1 µM | GI50 [10]: 8.42 µM | GI50 [11]: 22.6 µM | GI50 [12]: 4.27 µM | GI50 [13]: 1.65 µM | GI50 [14]: 11.9 µM | GI50 [15]: 20.9 µM | GI50 [16]: 3.95 µM | GI50 [17]: 13.2 µM | GI50 [18]: 12.6 µM | GI50 [19]: 4.34 µM | GI50 [20]: 5.32 µM | GI50 [21]: 18.9 µM | GI50 [22]: 4.51 µM | GI50 [23]: 5.31 µM | GI50 [24]: 4.92 µM | GI50 [25]: 6.98 µM | GI50 [26]: 3.75 µM | GI50 [27]: 4.04 µM | GI50 [28]: 24.2 µM | GI50 [29]: 3.7 µM | GI50 [30]: 14.1 µM | GI50 [31]: 3.36 µM | GI50 [32]: > 100 µM | GI50 [33]: 7.18 µM | GI50 [34]: 35.5 µM | GI50 [35]: 4.57 µM | GI50 [36]: 7.19 µM | GI50 [37]: 3.1 µM | GI50 [38]: 7.38 µM | GI50 [39]: 5.68 µM | GI50 [40]: 21 µM | GI50 [41]: 5.38 µM | GI50 [42]: 6.04 µM | GI50 [43]: 3.96 µM

COc1cc(OC)cc(/C(C#N)=C/c2nc3ccccc3s2)c1
GI50 [1]: 0.343 µM | GI50 [2]: 1.47 µM | GI50 [3]: 2.74 µM | GI50 [4]: 1.91 µM | GI50 [5]: > 10 µM | GI50 [6]: 3.38 µM | GI50 [7]: 0.438 µM | GI50 [8]: 0.679 µM | GI50 [9]: 4.68 µM | GI50 [10]: 1.68 µM | GI50 [11]: 1.07 µM | GI50 [12]: 1.37 µM | GI50 [13]: 0.333 µM | GI50 [14]: 1.79 µM | GI50 [15]: 4.11 µM | GI50 [16]: 0.199 µM | GI50 [17]: 2.78 µM | GI50 [18]: 8.39 µM | GI50 [19]: 0.482 µM | GI50 [20]: 1.84 µM | GI50 [21]: 3.09 µM | GI50 [22]: 2.86 µM | GI50 [23]: 0.574 µM | GI50 [24]: 2.46 µM | GI50 [25]: 0.755 µM | GI50 [26]: 1.21 µM | GI50 [27]: 2.01 µM | GI50 [28]: > 10 µM | GI50 [29]: 0.414 µM | GI50 [30]: 2.44 µM | GI50 [31]: 0.417 µM | GI50 [32]: 4.85 µM | GI50 [33]: 6.74 µM | GI50 [34]: 0.404 µM | GI50 [35]: 0.345 µM | GI50 [36]: 2.84 µM | GI50 [37]: 0.399 µM | GI50 [38]: 3.13 µM | GI50 [39]: 0.285 µM | GI50 [40]: 0.706 µM | GI50 [41]: 3.45 µM | GI50 [42]: 2.13 µM | GI50 [43]: 2.29 µM
